Assay results gathered from unrelated publications.
Compare with care: the assays were run in different laboratories.
Target: Calcium/calmodulin-dependent protein kinase type IV (CAMK4, Homo sapiens, UniProt Q16566)
Residues used in one study (Q16566 1-473): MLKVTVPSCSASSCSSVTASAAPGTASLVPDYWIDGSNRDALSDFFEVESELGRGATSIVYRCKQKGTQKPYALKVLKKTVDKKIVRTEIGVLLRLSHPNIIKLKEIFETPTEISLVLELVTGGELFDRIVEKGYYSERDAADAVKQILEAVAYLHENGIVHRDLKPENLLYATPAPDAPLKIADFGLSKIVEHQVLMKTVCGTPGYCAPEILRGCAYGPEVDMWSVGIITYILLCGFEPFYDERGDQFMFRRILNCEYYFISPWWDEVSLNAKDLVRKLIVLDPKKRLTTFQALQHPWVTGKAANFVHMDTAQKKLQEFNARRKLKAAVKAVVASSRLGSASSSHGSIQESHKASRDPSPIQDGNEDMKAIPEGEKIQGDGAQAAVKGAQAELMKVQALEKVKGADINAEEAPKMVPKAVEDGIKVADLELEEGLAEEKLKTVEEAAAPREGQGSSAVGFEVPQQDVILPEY

| Structure (SMILES) | test | conditions | endpoint | result |
| --- | --- | --- | --- | --- |
| CC(C)(C)c1nc2c(s1)c1nc(N)ncc1c1ccc(NS(=O)(=O)c3c(F)cccc3F)c(F)c12 | enzyme activity, inhibitor, radiometric | 1 µM | remaining activity | 94% |
| CCC(=O)N[C@@H]1CC[C@H](C(=O)N(C)c2ccc(-c3nc4ccccc4o3)cc2)C1 | cell-free assay, competition with immobilised ligand | 1 µM | remaining binding | 100% |
| Cn1c2c(c3ccc(Cl)c(Cl)c31)C(C#N)C(C)(C)NC2=O (centres unmarked) | thermal stability, DSF | 10 µM | ΔTm | 0.1 °C |
| O=C(NCc1ncc(C(F)(F)F)cc1Cl)c1ccc2c(c1)C1(CCS(=O)(=O)CC1)[C@H](C1CC1)N2S(=O)(=O)c1ccc(F)cc1 | cell-free assay, competition with immobilised ligand | 1 µM | remaining binding | 86% |
| Cc1ccc(NC(=O)c2ccc(C)c(C(F)(F)F)c2)cc1C#Cc1nn(C2CCC(O)CC2)c2ncnc(N)c12 (centres unmarked) | cell-free assay | 10 µM | remaining signal | 93% |
| CCN(CC)CCNC(=O)c1c(C)[nH]c(/C=C2\C(=O)Nc3ccc(F)cc32)c1C | enzyme activity, inhibitor | 0.3 µM | inhibition | 22% |
| COc1cc2ncnc(Nc3ccc(Oc4ccccc4)cc3C)c2cc1OC | enzyme activity, inhibitor | 1 µM | inhibition | -20% |
| Cc1cnc(NC2CCOCC2)nc1-n1cnc(C(=O)NC(CN)c2cc(F)cc(Cl)c2)c1 (centres unmarked) | enzyme activity, inhibitor, radiometric | 1 µM | remaining activity | 49% |
| Cc1c[nH]c2nccc(Oc3c(F)cc(Nc4cc(Cl)nc(N)n4)cc3F)c12 | cell-free assay, competition with immobilised ligand | 0.1 µM | remaining binding | 100% |
| O=C1Nc2ccc(Cl)cc2C1=Cc1cc(Cl)c(O)c(Cl)c1 | cell-free assay | 0.5 µM | remaining signal | 96.8% |
| COc1cc(Cl)c(C(=O)N[C@@H](CN[C@H]2CC[C@@H](N)CC2)Cc2ccc(C#N)cc2)cc1-c1ccc(CN[C@H](C)c2ccc(C)cc2)o1 | enzyme activity, inhibitor | 1 µM | remaining activity | 92% |
| Cc1sc(C(=O)NC2COC2)cc1-n1cc(NC(=O)Nc2c(F)cccc2Cl)cn1 | enzyme activity, inhibitor | 10 µM | remaining activity | 98.5% |
| Cc1cc(NC(=O)c2cccc3cc(-c4cccc5[nH]nc(N)c45)ccc23)ccc1F | enzyme activity, inhibitor | 0.1 µM | activity vs control | 104% |
| Cn1c2c(c3ccc(Cl)c(Cl)c31)C(C#N)C1(CCN(C(=O)OC(C)(C)C)CC1)NC2=O (racemic) | thermal stability, DSF | 10 µM | ΔTm | -0.3 °C |
| CS(=O)(=O)CCNCc1ccc(-c2ccc3ncnc(Nc4ccc(OCc5cccc(F)c5)c(Cl)c4)c3c2)o1 | cell-free assay | 0.5 µM | remaining signal | 107% |
| CC1=C(C#N)C(c2ccc3c(c2)c(NC(=O)c2ccccc2C)nn3C)C(C#N)=C(C)N1 | cell-free assay, competition with immobilised ligand | 1 µM | remaining binding | 70% |

| Structure (SMILES) | test | conditions | endpoint | result |
| --- | --- | --- | --- | --- |
| Cn1c2c(c3ccccc31)C(C#N)C(C)(C)NC2=O (centres unmarked) | thermal stability, DSF | 10 µM | ΔTm | 0 °C |
| Cc1ccc(NC(=O)c2ccc(CN3CCN(C)CC3)cc2)cc1Nc1nc(-c2cccnc2)cs1 | cell-free assay | 0.5 µM | remaining signal | 98.6% |
| CNC(=O)c1cc(Oc2ccc(NC(=O)Nc3ccc(Cl)c(C(F)(F)F)c3)cc2)ccn1 | enzyme activity, inhibitor | 0.3 µM | inhibition | -4% |
| COc1cc2c(Nc3ccc(Br)cc3F)ncnc2cc1OCC1CCN(C)CC1 | cell-free assay | 0.5 µM | remaining signal | 101% |
| Cn1c2c(Cl)c(Cl)ccc2c2cc[nH]c(=O)c21 | thermal stability, DSF | 10 µM | ΔTm | 0.4 °C |
| CCN(CC)c1ccc(C2=NNC(=O)CC2C)cc1[N+](=O)[O-] (centres unmarked) | enzyme activity, inhibitor | 10 µM | remaining activity | 102% |
| CC(=O)c1c(NS(C)(=O)=O)c2cc(-c3ccc(Cl)cc3)c(-c3ccc(Cl)cc3Cl)nc2n(C)c1=O | cell-free assay, competition with immobilised ligand | 1 µM | remaining binding | 100% |
| CCC1(CC)NC(=O)c2c(c3ccc(Cl)c(Cl)c3n2C)C1C#N (centres unmarked) | thermal stability, DSF | 10 µM | ΔTm | -0.2 °C |
| COc1ccc2c(c1)O[C@@H](c1ccc(OC)c(OC)c1)C[C@H]2NC(=O)C1(c2ccc3c(c2)OC(F)(F)O3)CC1 | cell-free assay, competition with immobilised ligand | 1 µM | remaining binding | 89% |
| N#CCCc1ccc2c(c1)-c1[nH]c3ccc([N+](=O)[O-])cc3c1CC(=O)N2 | cell-free assay | 0.5 µM | remaining signal | 98.4% |
| Cc1ccc(C(=O)Nc2ccc(CN3CCN(C)CC3)c(C(F)(F)F)c2)cc1C#Cc1cnc2cccnn12 | enzyme activity, inhibitor | 23.5 nM | remaining activity | 100% |
| CN(C)C1CCN(CC#Cc2nn(C3CCCC3)c3nc(NCc4ccccc4)ncc23)C1 (centres unmarked) | enzyme activity, inhibitor, FRET | 1 µM | inhibition | 7% |
| CN([C@@H]1CCc2c(CC(=O)O)c3ccccc3n2C1)S(=O)(=O)c1ccc(F)cc1 | cell-free assay, competition with immobilised ligand | 1 µM | remaining binding | 85% |
| N#CC1c2c([nH]c3c(Cl)c(Cl)ccc23)C(=O)NC12CCCCC2 (racemic) | thermal stability, DSF | 10 µM | ΔTm | 0.6 °C |
| O=C(O)c1cc(-c2ccc(C3CCNCC3)cc2)c2ccc(-c3ccc(C(F)(F)F)cc3)cc2c1 | cell-free assay, competition with immobilised ligand | 1 µM | remaining binding | 100% |
| CC1(C)NC(=O)c2[nH]c3c(Cl)c(Cl)ccc3c2C1C#N (centres unmarked) | thermal stability, DSF | 10 µM | ΔTm | -0.1 °C |
